The list is not random: actives were taken first. Their share in the collection is about 2.6%.
OXTR potentiate: human OXTR potentiation | P30559 | activation, % at 3 µM | CHO-OTR cells, Fluo-8 calcium fluorescence, potentiator mode; 0% = oxytocin EC15, 100% = EC100 | 320,000 compounds, 0.061% hits;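 active means activation above that plate's cutoff, the mean activation of tested compounds plus 3 SD, cut at about 6.6% in these data, passing the limit was not always enough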;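 further: 100% uses oxytocin at 75 nM as the full agonist control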
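System: human OTR in CHO cells; Also added: sub-maximal oxytocin, roughly EC15; Timing: compound 6 min at room temperature before oxytocin, 100 s read; Technique: Fluo-8 intracellular calcium fluorescence, ex 470-495, em 515-575 nm; Controls: oxytocin EC15 low and EC100 high; Replication: singlicate.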
V1R ag counter: activates human V1a receptor in oxytocin agonist counter-screen. CHO-V1R cells, Fluo-8 calcium fluorescence, agonist mode; 0% DMSO, 100% 3 nM vasopressin. activation, % at 3 µM. 320,000 compounds, 0.25% hits;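 active means activation above the mean activation of all tested compounds plus 3 SD, per screening run, cut at about 20% in these data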;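 further: signal is peak over basal fluorescence ratio across a 100 second FLIPR read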
OX1R antag-1: human HCRTR1 antagonism; CHO/OX1R cells, Fluo-8 calcium fluorescence, orexin A; inhibition, % at 5 µM; 330,000 compounds, 0.43% hits;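 active means inhibition above its plate's threshold, mean inhibition of all tested compounds on the plate plus 3 SD, cut at about 37% in these data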;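 further: 0% = orexin A challenge wells and 100% = SB-334867-A antagonist wells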
Target sequence (O43613 whole entry, looked up): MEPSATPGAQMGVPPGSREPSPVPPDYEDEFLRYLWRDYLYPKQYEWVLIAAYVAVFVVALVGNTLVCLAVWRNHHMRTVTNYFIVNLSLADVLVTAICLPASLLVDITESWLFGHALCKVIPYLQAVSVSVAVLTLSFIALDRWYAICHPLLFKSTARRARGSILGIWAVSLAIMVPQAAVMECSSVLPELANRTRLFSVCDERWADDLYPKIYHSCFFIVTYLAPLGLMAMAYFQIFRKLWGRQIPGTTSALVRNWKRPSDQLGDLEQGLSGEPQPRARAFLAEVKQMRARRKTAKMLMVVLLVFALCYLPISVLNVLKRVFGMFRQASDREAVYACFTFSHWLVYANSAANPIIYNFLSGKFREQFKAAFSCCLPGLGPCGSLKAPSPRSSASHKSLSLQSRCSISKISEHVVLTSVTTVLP
OX1R antag-2: blocks the human orexin 1 receptor; O43613; OX1R-expressing cells, FRET antagonist read-out; inhibition, % at 6.6 µM; 330,000 compounds, 1.8% hits; AID 485270; in the data active means inhibition mostly above about 38%, no sharp cut-off; inactive means mostly below about 40%;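 further: 0% = agonist challenge alone and 100% = reference antagonist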
OXTR ag: agonists of human oxytocin receptor; activation, % at 3 µM; P30559; CHO-OTR cells, Fluo-8 calcium fluorescence; normalized: DMSO 0%, oxytocin 100%; 320,000 compounds, 0.32% hits;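 active means activation above the mean of all tested compounds plus 3 SD, cutoff set per screening run, cut at about 20% in these data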;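 further: peak over basal fluorescence ratio from a 100 s FLIPR kinetic read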
CHO parental Ca: signal in parental CHO cells, OX1R antagonist counter-screen. parental CHO-K1, ATP-induced calcium, Fluo-8 fluorescence. inhibition, % at 5.6 µM. 330,000 compounds, 0.63% hits. AID 463079;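 active means inhibition above that plate's mean sample inhibition plus 3 SD, cut at about 26% in these data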;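 further: 0% = ATP-challenged DMSO wells and 100% = DMSO wells without ATP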
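Test system: untransfected parental CHO cell line; also added: ATP stimulus; dosing: 5.6 µM, single dose; signal: calcium-sensitive Fluo-8 fluorescence; measure: percent inhibition of ATP-evoked calcium rise, normalized to controls; benchmarks: low control ATP plus DMSO, high control DMSO only; replication: one well per compound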
The depositor's hits bear a star; / = no result shown.

SMILES	OXTR potentiate	V1R ag counter	OX1R antag-1	OX1R antag-2	OXTR ag	CHO parental Ca
O=C(c1ccc([N+](=O)[O-])cc1)N1CCN(C(=O)c2cccs2)CC1	-6	0	-10	50*	0	-5
Oc1[nH]c(=S)sc1/C=C1\C(c2ccccc2)=Nc2ccccc21	-6	8	23	76*	8	18
CCOc1ccccc1CNc1ncnc2ccc(-c3c(C)noc3C)cc12	-6	5	34	33*	7	4
CCC(C(=O)Nc1ccc(C)cc1)c1ccccc1 (centres undefined)	-5	4	-5	29	2	-8
Cn1cnnc1SCC(=O)c1ccc(O)c(O)c1	3	0	-5	9	1	12
Cc1ccc(C)c(NC(=O)[C@@H]2CCCN2S(=O)(=O)c2ccccc2F)c1	-3	0	21	43*	0	-10
O=c1c(-c2nnc(SCc3ccc(Cl)cc3)o2)cccn1Cc1ccccc1	-3	2	-7	40*	0	2
CS(=O)(=O)c1ccc(-n2nnc3ccccc32)c([N+](=O)[O-])c1	-1	1	-21	31	2	-30
CCCN1C(=O)c2ccc(C(=O)Nc3nccs3)cc2C1=O	-5	1	-7	45*	0	-6
CCC1Nc2ncnc(N3CCN(c4ccccc4)CC3)c2N(Cc2ccc(Br)cc2)C1=O (centres undefined)	-11	2	-30	8	-1	-21
CCc1cccc(C)c1NC(=O)CN1CCN(S(=O)(=O)c2ccc(C(C)(C)C)cc2)CC1	-11	3	-16	15	1	-5
COc1ccc(Br)cc1/C=C1\Oc2ccccc2NC1=O	-5	0	-20	2	0	-2
N=c1c(C(=O)NCC2CCCO2)cc2c(=O)n3ccccc3nc2n1Cc1ccco1 (centres undefined)	1	0	-10	57*	0	-10
COC(=O)c1ccc(OC(=O)CS(=O)c2ccccc2[N+](=O)[O-])cc1 (centres undefined)	-6	2	-15	63*	0	-11
Cc1ccc(NC(=O)C(=O)NCC2CCCN2S(=O)(=O)c2cccs2)cc1C (centres undefined)	-14	2	-13	9	0	10
COc1ccc(NC(=O)C(C)N2c3cccc4cccc(c34)S2(=O)=O)cc1OC (centres undefined)	-9	5	-1	26	3	41*
COc1ccc(S(=O)(=O)N(C)C[C@H]2Oc3c(NC(=O)c4ccncc4)cccc3C(=O)N([C@H](C)CO)C[C@@H]2C)cc1	-4	2	-14	2	1	-1
COc1ccc(C(c2c(O)ccc3ccccc23)N2CCOCC2)c(OC)c1 (centres undefined)	-2	1	71*	22	4	68*
CNC(=O)c1ccsc1NC(=O)c1sc2ccccc2c1Cl	-5	0	-20	56*	3	7
O=C(Nc1nccs1)c1ncc(Cl)c(Cl)c1Cl	-14	-1	-17	12	-2	-12
COc1ccc(-c2nc(CN3CCC(C(=O)N4CCOCC4)CC3)c(C)o2)cc1OC	-2	-1	1	9	0	-13
Cn1c(Cc2cccs2)nnc1SCC(=O)Nc1ccc(C(N)=O)cc1	-8	1	-6	15	0	3
CCOC(=O)CC1C(=O)NCCN1c1nc2ccc(C)cn2c(=O)c1/C=C1\SC(=S)N(CC(C)C)C1=O (centres undefined)	-9	13	49*	17	18	27*
CC(Cc1cccs1)NC(=S)Nc1ccc(Cl)cc1 (centres undefined)	-17	7	1	60*	7	19
O=C(OCC(=O)N1CCC(c2ccccc2)=N1)c1ccc([N+](=O)[O-])s1	1	2	-27	61*	-1	-17
SMILES	OXTR potentiate	V1R ag counter	OX1R antag-1	OX1R antag-2	OXTR ag	CHO parental Ca
CCN(CC)CC(=O)Nc1ccc(-c2ccc(NC(=O)CN(CC)CC)c(OC)c2)cc1OC	-10	-1	-10	8	-1	-13
CC(=O)Nc1ccc2c(c1)ncn2-c1ccccc1	-1	1	9	6	0	-5
Cc1ccc(Cl)cc1N1CCN(C(=O)c2ccccc2SCC(=O)N2CCCC2)CC1	-11	7	-15	9	9	-31
O=[N+]([O-])c1nn(-c2ccccc2)n(O)c1=NC1CCN(Cc2ccccc2)CC1	-4	2	-21	46*	0	3
CCOC(=O)c1ccc(NC(=S)N2CCN(CCO)CC2)cc1	-17	1	-8	9	1	-6
O=C1NC(=S)N/C1=C/c1cc2c(cc1[N+](=O)[O-])OCO2	-13	1	-12	23	0	2
COc1ccccc1C(=O)NCC(=O)OC(C)C(=O)NC1CCCCC1C (centres undefined)	-3	0	-17	1	1	-26
CCOC(=O)c1sc(NC(=O)c2ccc(Br)o2)cc1C	1	-1	-26	45*	-2	-19
CCOC(=O)c1cccc(NC(=O)CCNS(=O)(=O)c2cc(Br)cnc2N)c1	-12	4	22	63*	5	-8
O=C(Cn1cnc2c(NCc3ccccc3)ncnc21)NCCc1cc2ccccc2[nH]1	/	/	13	34*	/	-2
COc1ccc(Br)cc1CNC(=O)c1ccc2c(c1)N(C)CCS2	-7	0	-24	57*	-2	-17
COC(=O)Nc1nn(-c2ccc(Cl)cc2)c(=O)c(C#N)c1C	-5	0	-3	59*	-1	3
N#Cc1cc(C(=O)c2cc(F)ccc2O)cn(-c2nccs2)c1=O	-18	84*	28	0	135*	37*
CCOc1cc(CNC(=O)CCCn2c(=O)c3cccn3c3cccnc32)cc(OCC)c1OCC	-5	-1	4	68*	7	-19
COc1cc(C2CC(=O)c3c([nH]c(C(=O)OCCOC(C)C)c3C)C2)cc(OC)c1OC (centres undefined)	-9	10	-1	19	8	31*
CC(C)(C)c1ccc(OCc2ccc(C(=O)NCc3cccnc3)o2)cc1	-17	11	20	8	10	37*
COc1ccc(S(=O)(=O)N(C)c2ccc(OC(=O)C(C)Oc3ccc(F)cc3)cc2)cc1 (centres undefined)	-4	3	-13	15	4	-5
COCCCNC(=O)CN(CCc1ccccc1)S(=O)(=O)c1ccc(C)cc1	-2	-1	-14	11	-2	-15

Source: PubChem (The Scripps Research Institute Molecular Screening Center)
